Here are results for twelve compounds from ChEMBL document CHEMBL1129056, “Synthesis and in vitro evaluation of new wortmannin esters: potent inhibitors of phosphatidylinositol 3-kinase” (J Med Chem, 1996).

Test [1] can be described thus: Inhibition of Phosphatidylinositol 3-kinase from bovine brain. Set-up: species or system Bos taurus. The method in brief:
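Purified bovine brain PI 3-kinase with phosphatidylinositol as substrate. Lipid products extracted and separated by TLC with autoradiography. PI-3-P spots scraped and counted by liquid scintillation.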

A further test deals with CCRF-CEM. Kind of test: Cytotoxicity in rapidly proliferating CCRF-CEM cell lines after 72 hr exposure. The test is classed as functional, Homo sapiens.

In brackets after ≈: the same amount, converted by molar mass.

In general, IC50 refers to the concentration that gives 50% inhibition. For `C=CC(=O)O[C@@H]1C[C@]2(C)C(=O)CC[C@H]2C2=C1[C@]1(C)c3c(coc3C2=O)C(=O)O[C@@H]1COC`, in test [1], the 50% inhibitory concentration (IC50) is 0.95 ng/mL (≈ 2.16 nM). In the test with CCRF-CEM, the CT50 came to 0.4 µg/mL.

On to `COC[C@H]1OC(=O)c2coc3c2[C@@]1(C)C1=C(C3=O)[C@@H]2CCC(=O)[C@@]2(C)C[C@H]1OC(=O)CCl`, for which the 50% inhibitory concentration (IC50) in test [1] turned out to be 1.3 ng/mL (≈ 2.81 nM). This compound registered a CT50 in the test with CCRF-CEM of 0.7 µg/mL.

On to `CCC(=O)O[C@@H]1C[C@]2(C)C(=O)CC[C@H]2C2=C1[C@]1(C)c3c(coc3C2=O)C(=O)O[C@@H]1COC`, for which the 50% inhibitory concentration (IC50) in test [1] was 0.6 ng/mL (≈ 1.36 nM). The CT50 with CCRF-CEM was 0.2 µg/mL.

As for `CCCCC(=O)O[C@@H]1C[C@]2(C)C(=O)CC[C@H]2C2=C1[C@]1(C)c3c(coc3C2=O)C(=O)O[C@@H]1COC`, in test [1], the IC50 is 1.2 ng/mL (≈ 2.55 nM). For the same compound, the CT50 with CCRF-CEM stood at 0.8 µg/mL.

The compound `CCC(=O)O[C@@H]1C[C@]2(C)C(OC(C)=O)CC[C@H]2C2=C1[C@]1(C)c3c(coc3C2=O)C(=O)O[C@@H]1COC` (some centres undefined) registered an IC50 in test [1] of 56.5 ng/mL (≈ 116 nM). Moreover, the CT50 in the test on CCRF-CEM stood at 3.1 µg/mL.

The compound `COC[C@H]1OC(=O)c2coc3c2[C@@]1(C)C1=C(C3=O)[C@@H]2CCC(=O)[C@@]2(C)C[C@H]1OC(=O)Cc1ccccc1` registered an IC50 in test [1] of 1.53 ng/mL (≈ 3.03 nM). In the test with CCRF-CEM, this compound yielded a CT50 of 1 µg/mL.

Consider `COC[C@H]1OC(=O)c2coc3c2[C@@]1(C)C1=C(C3=O)[C@@H]2CCC(=O)[C@@]2(C)C[C@H]1O`, for which, in test [1], the IC50 was 10 ng/mL (≈ 25.9 nM). The compound also showed a CT50 with CCRF-CEM of 2 µg/mL.

The compound `CCCC(=O)O[C@@H]1C[C@]2(C)C(=O)CC[C@H]2C2=C1[C@]1(C)c3c(coc3C2=O)C(=O)O[C@@H]1COC` had a half-inhibitory concentration (IC50) in test [1] of 0.4 ng/mL (≈ 0.876 nM). The compound also came in with a CT50 with CCRF-CEM of 0.3 µg/mL.

In test [1], `COC[C@H]1OC(=O)c2coc3c2[C@@]1(C)C1=C(C3=O)[C@@H]2CCC(=O)[C@@]2(C)CC1=O` registered a concentration for half-maximal inhibition (IC50) of 1.6 ng/mL (≈ 4.16 nM). The compound further had a CT50 in the test with CCRF-CEM of 2.8 µg/mL.

In turn, `COC[C@H]1OC(=O)c2coc3c2[C@@]1(C)C1=C(C3=O)[C@@H]2CCC(=O)[C@@]2(C)C[C@H]1OC(=O)CC(C)C` showed an IC50 in test [1] of 1.16 ng/mL (≈ 2.47 nM). In the test with CCRF-CEM, this compound yielded a CT50 of 0.6 µg/mL.

For `CCC(=O)O[C@@H]1C[C@]2(C)C(O)CC[C@H]2C2=C1[C@]1(C)c3c(coc3C2=O)C(=O)O[C@@H]1COC` (some centres undefined), the IC50 in test [1] stood at 0.38 ng/mL (≈ 0.855 nM). Further, the CT50 in the test on CCRF-CEM came to 0.2 µg/mL.

Consider `COC[C@H]1OC(=O)c2coc3c2[C@@]1(C)C1=C(C3=O)[C@@H]2CCC(=O)[C@@]2(C)C[C@H]1OC(C)=O` [WORTMANNIN], for which, in test [1], the concentration for half-maximal inhibition (IC50) was 1.8 ng/mL (≈ 4.2 nM). This compound registered a CT50 in the test on CCRF-CEM of 0.9 µg/mL.
